The target in this test is Platelet-activating factor acetylhydrolase 2, cytoplasmic (Mus musculus) (UniProt Q8VDG7). As to the kind of experiment: PAFAH2 inhibition in T-cell proteome, late-stage follow-up, selectivity assay for pPAFAH inhibitor project, cell lysate, gel-based competitive ABPP, fluorescence (AID 588767). The settings on record: BW5147 T-cell soluble proteome, FP-Rh, stronger effect = higher value. The method, boiled down: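 System – endogenous PAFAH2 within BW5147-derived murine T-cell soluble proteome · Probe or stimulus – Rhodamine-linked fluorophosphonate activity probe (FP-Rh), 1 µM final · Timing – compound pre-incubation 30 min and probe labelling 30 min, both 37 °C · Measured by – SDS-PAGE separation with in-gel rhodamine fluorescence scanning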

Structures are written as SMILES. The source made the active and inactive calls.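 The calls were made as follows: active = inhibition of at least 50% at 0.1 µM compound; inactive = inhibition below 50%.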

Sequence of Platelet-activating factor acetylhydrolase 2, cytoplasmic (Mus musculus) (Q8VDG7 whole entry, looked up): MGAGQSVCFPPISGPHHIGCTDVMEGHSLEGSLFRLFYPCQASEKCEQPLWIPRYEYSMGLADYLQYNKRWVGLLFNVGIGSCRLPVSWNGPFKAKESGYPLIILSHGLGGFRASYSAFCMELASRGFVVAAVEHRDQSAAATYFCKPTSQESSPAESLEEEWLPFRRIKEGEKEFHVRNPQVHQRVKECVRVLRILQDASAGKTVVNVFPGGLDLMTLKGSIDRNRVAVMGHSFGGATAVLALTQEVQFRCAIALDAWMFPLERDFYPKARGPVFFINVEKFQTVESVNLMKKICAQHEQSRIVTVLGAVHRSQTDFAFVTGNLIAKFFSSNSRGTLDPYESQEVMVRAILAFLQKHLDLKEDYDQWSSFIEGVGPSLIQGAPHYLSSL

As usually defined, the inhibition is the change of the read-out against control, counted positive when it falls. On to `Cc1cc(N2CCN(C(=O)Oc3ccc(-c4ccccc4)cn3)CC2)c2ccccc2n1`, for which the inhibition is 0% (inactive) (at 0.1 µM); 0% (inhibition, at 1 µM); 0% (inhibition, at 10 µM).

On to `COc1ccc2cc(-c3cnn(C(=O)N4CCCC4)n3)ccc2c1`, for which the inhibition (at 0.1 µM) is 100%.

For the origin of these results see PubChem BioAssay AID588767 (The Scripps Research Institute Molecular Screening Center, 2011).
